Measurements from ChEMBL document CHEMBL1123969, “Cardiovascular effects of new water-soluble derivatives of forskolin” (J Med Chem, 1988).
In brackets after ≈: the same amount, converted by molar mass.

Tests used:
[1] = test system: Felis catus; assay: Effective dose for lowering blood pressure in anesthetized cat when administered intravenously; type: functional; conditions: iv
Procedure, shortened: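 Cats of either sex, 3–4 kg, under ether induction and chloralose (70 mg/kg iv). Compounds in distilled water or propylene glycol were given iv via the femoral vein at 0.01–10 mg/kg. Fall in mean arterial pressure read 10 min post-dose. ED20 taken graphically from the log dose-response curve, with doses run in triplicate.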

[2] = organism: Cavia porcellus; assay: Positive inotropic activity was assessed in spontaneously beating guinea pig atria; NA=Not active; type: functional, organism-based
Procedure, shortened: (§1)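 Guinea pig atria, spontaneously beating, in Ringer solution at 32 °C gassed with 95% O2/5% CO2. Isometric force recorded at 0.5–1 g initial tension after 30 min stabilization. Compounds in water or propylene glycol given cumulatively at 0.01–30 μg/mL, with 7 min contact per dose. EC50 for a 50% force increase taken graphically from the dose-response curve, in triplicate.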

[3] = organism: Cavia porcellus; assay: Positive inotropic activity in spontaneously beating guinea pig atria; type: functional, organism-based; procedure, shortened: as §1

Row | SMILES | ED20 [1] [mg/kg] | EC50 [2] | EC50 [3] [µg/mL]
1 | Nc1cc(N2CCCCC2)nc(N)[n+]1[O-] [MINOXIDIL] | 0.9 |  | 
2 | C=C[C@@]1(C)CC(=O)[C@]2(O)C3(C)C(C(OC(=O)C(C)N4CCCCC4)C(O)[C@@]2(C)O1)C(C)(C)CC[C@@H]3O.Cl (stereo partly drawn) | 1 | Not Active | 
3 | C=C[C@@]1(C)CC(=O)[C@]2(O)C3(C)C(C(OC(=O)C(C)Nc4ccccc4)C(O)[C@@]2(C)O1)C(C)(C)CC[C@@H]3O.Cl (stereo partly drawn) | 6.2 | Not Active | 
4 | C=C[C@@]1(C)CC(=O)[C@]2(O)C3(C)C(C(O)C(OC(=O)C(C)(C)N4CCOCC4)[C@@]2(C)O1)C(C)(C)CC[C@@H]3O.Cl (stereo partly drawn) | 1.8 |  | 3
5 | C=C[C@@]1(C)CC(=O)[C@]2(O)C3(C)C(C(O)C(OC(=O)CCCn4cnc5c4c(=O)n(C)c(=O)n5C)[C@@]2(C)O1)C(C)(C)CC[C@@H]3O (stereo partly drawn) | 3 | Not Active | 
6 | C=C[C@@]1(C)CC(=O)[C@]2(O)C3(C)C(C(OC(=O)CN4CCSCC4)C(O)[C@@]2(C)O1)C(C)(C)CC[C@@H]3O.Cl (stereo partly drawn) | 5 |  | 1.5
7 | C=C[C@@]1(C)CC(=O)[C@]2(O)C3(C)C(C(OC(=O)CN4CCC(O)(c5ccccc5)CC4)C(O)[C@@]2(C)O1)C(C)(C)CC[C@@H]3O (stereo partly drawn) | 5 |  | 3 (≈ 5.12 µM)
8 | C=C[C@@]1(C)CC(=O)[C@]2(O)C3(C)C(C(O)C(OC(=O)CN4CCCC(C)C4)[C@@]2(C)O1)C(C)(C)CC[C@@H]3O.Cl (stereo partly drawn) | 10 |  | > 30
9 | C=C[C@@]1(C)CC(=O)[C@]2(O)C3(C)C(C(O)C(OC(=O)CN(C)C4CCCCC4)[C@@]2(C)O1)C(C)(C)CC[C@@H]3O (stereo partly drawn) | 10 | Not Active | 
10 | C=C[C@@]1(C)CC(=O)[C@]2(O)C3(C)C(C(O)C(OC(=O)CCN4CCCCC4)[C@@]2(C)O1)C(C)(C)CC[C@@H]3O.Cl (stereo partly drawn) |  |  | 1
11 | C=C[C@@]1(C)CC(=O)[C@]2(O)C3(C)C(C(O)C(OC(=O)CNc4ccccc4)[C@@]2(C)O1)C(C)(C)CC[C@@H]3O (stereo partly drawn) | 2 |  | > 10
12 | C=C[C@@]1(C)CC(=O)[C@]2(O)C3(C)C(C(OC(=O)CCCCN4CCCCC4)C(O)[C@@]2(C)O1)C(C)(C)CC[C@@H]3O.Cl (stereo partly drawn) | 1 |  | > 30
13 | C=C[C@@]1(C)CC(=O)[C@]2(O)C3(C)C(C(OC(=O)C(C)N4CCN(C)CC4)C(O)[C@@]2(C)O1)C(C)(C)CC[C@@H]3O.Cl (stereo partly drawn) | 3 | Not Active | 
14 | C=C[C@@]1(C)CC(=O)[C@]2(O)C3(C)C(C(O)C(OC(=O)CCCN4CCOCC4)[C@@]2(C)O1)C(C)(C)CC[C@@H]3O.Cl (stereo partly drawn) | 1.8 |  | 10
15 | C=C[C@@]1(C)CC(=O)[C@]2(O)C3(C)C(C(OC(=O)CN4CCCC(C)C4)C(O)[C@@]2(C)O1)C(C)(C)CC[C@@H]3O.Cl (stereo partly drawn) | 5.4 |  | > 30
16 | C=C[C@@]1(C)CC(=O)[C@]2(O)C3(C)C(C(O)C(OC(=O)C(C)Nc4ccccc4)[C@@]2(C)O1)C(C)(C)CC[C@@H]3O (stereo partly drawn) | 3 | Not Active | 
17 | C=C[C@@]1(C)CC(=O)[C@]2(O)C3(C)C(C(O)C(OC(=O)CCCN4CCN(C)CC4)[C@@]2(C)O1)C(C)(C)CC[C@@H]3O.Cl (stereo partly drawn) | 0.8 | Not Active | 
18 | C=C[C@@]1(C)CC(=O)[C@]2(O)C3(C)C(C(OC(=O)Cn4cnc5c4c(=O)n(C)c(=O)n5C)C(O)[C@@]2(C)O1)C(C)(C)CC[C@@H]3O (stereo partly drawn) | 4.5 |  | 3 (≈ 5.1 µM)
19 | C=C[C@@]1(C)CC(=O)[C@]2(O)C3(C)C(C(O)C(OC(=O)CCN4CCOCC4)[C@@]2(C)O1)C(C)(C)CC[C@@H]3O.Cl (stereo partly drawn) |  | Not Active | 
20 | C=C[C@@]1(C)CC(=O)[C@]2(O)C3(C)C(C(OC(=O)CCCN4CCOCC4)C(O)[C@@]2(C)O1)C(C)(C)CC[C@@H]3O.Cl (stereo partly drawn) | 2 | Not Active | 
21 | C=C[C@@]1(C)CC(=O)[C@]2(O)C3(C)C(C(O)C(OC(=O)Cn4nnc5ccccc54)[C@@]2(C)O1)C(C)(C)CC[C@@H]3O (stereo partly drawn) | 3 |  | > 30
22 | C=C[C@@]1(C)CC(=O)[C@]2(O)C3(C)C(C(O)C(OC(=O)CN(CC)CC)[C@@]2(C)O1)C(C)(C)CC[C@@H]3O.Cl (stereo partly drawn) | 2 |  | 10
23 | C=C[C@@]1(C)CC(=O)[C@]2(O)C3(C)C(C(OC(=O)CN4CCN(C)CC4)C(O)[C@@]2(C)O1)C(C)(C)CC[C@@H]3O.Cl (stereo partly drawn) | 1.3 |  | 30
24 | C=C[C@@]1(C)CC(=O)[C@]2(O)C3(C)C(C(O)C(OC(=O)CN4CCSCC4)[C@@]2(C)O1)C(C)(C)CC[C@@H]3O.Cl (stereo partly drawn) | 3 |  | > 30

Row | SMILES | ED20 [1] [mg/kg] | EC50 [2] | EC50 [3] [µg/mL]
25 | C=C[C@@]1(C)CC(=O)[C@]2(O)C3(C)C(C(O)C(OC(=O)CN4CCC(NC(=O)c5ccccc5)CC4)[C@@]2(C)O1)C(C)(C)CC[C@@H]3O (stereo partly drawn) | 3 | Not Active | 
26 | C=C[C@@]1(C)CC(=O)[C@]2(O)C3(C)C(C(OC(=O)CN4CCCC4)C(O)[C@@]2(C)O1)C(C)(C)CC[C@@H]3O.Cl (stereo partly drawn) | 1 |  | 3
27 | C=C[C@@]1(C)CC(=O)[C@]2(O)C3(C)C(C(O)C(OC(=O)CCCN4CCCCC4)[C@@]2(C)O1)C(C)(C)CC[C@@H]3O.Cl (stereo partly drawn) | 0.3 |  | > 30
28 | C=C[C@@]1(C)CC(=O)[C@]2(O)C3(C)C(C(OC(=O)CN4CCCCCC4)C(O)[C@@]2(C)O1)C(C)(C)CC[C@@H]3O.Cl (stereo partly drawn) | 1 |  | 1.9
29 | C=C[C@@]1(C)CC(=O)[C@]2(O)C3(C)C(C(O)C(OC(=O)Cn4cnc5c4c(=O)n(C)c(=O)n5C)[C@@]2(C)O1)C(C)(C)CC[C@@H]3O (stereo partly drawn) | 3 |  | 0.74 (≈ 1.26 µM)
30 | C=C[C@@]1(C)CC(=O)[C@]2(O)C3(C)C(C(O)C(OC(=O)C(C)N4CCCCC4)[C@@]2(C)O1)C(C)(C)CC[C@@H]3O (stereo partly drawn) | 4.5 |  | > 30
31 | C=C[C@@]1(C)CC(=O)[C@]2(O)C3(C)C(C(O)C(OC(=O)CCN4CCN(C)CC4)[C@@]2(C)O1)C(C)(C)CC[C@@H]3O.Cl (stereo partly drawn) |  | Not Active | 
32 | C=C[C@@]1(C)CC(=O)[C@]2(O)C3(C)C(C(OC(=O)CCN4CCN(C)CC4)C(O)[C@@]2(C)O1)C(C)(C)CC[C@@H]3O.Cl (stereo partly drawn) | 1.4 |  | 0.2
33 | C=C[C@@]1(C)CC(=O)[C@]2(O)C3(C)C(C(O)C(OC(=O)CN4CCC(O)CC4)[C@@]2(C)O1)C(C)(C)CC[C@@H]3O.Cl (stereo partly drawn) | 3 |  | > 30
34 | C=C[C@@]1(C)CC(=O)[C@]2(O)C3(C)C(C(O)C(OC(=O)CN4CCCCC4)[C@@]2(C)O1)C(C)(C)CC[C@@H]3O.Cl (stereo partly drawn) | 10 |  | > 30
35 | C=C[C@@]1(C)CC(=O)[C@]2(O)C3(C)C(C(O)C(OC(=O)CNC(C)(C)C)[C@@]2(C)O1)C(C)(C)CC[C@@H]3O.Cl (stereo partly drawn) | 1 |  | > 30
36 | C=C[C@@]1(C)CC(=O)[C@]2(O)C3(C)C(C(O)C(OC(=O)Cn4c(=O)c5c(ncn5COCCOC)n(C)c4=O)[C@@]2(C)O1)C(C)(C)CC[C@@H]3O (stereo partly drawn) | 6 |  | 2 (≈ 3.02 µM)
37 | C=C[C@@]1(C)CC(=O)[C@]2(O)C3(C)C(C(O)C(OC(=O)CN4CCCC4)[C@@]2(C)O1)C(C)(C)CC[C@@H]3O.Cl (stereo partly drawn) | 4 |  | 1.8
38 | C=C[C@@]1(C)CC(=O)[C@]2(O)C3(C)C(C(OC(=O)CN4CCC(NC(=O)c5ccccc5)CC4)C(O)[C@@]2(C)O1)C(C)(C)CC[C@@H]3O (stereo partly drawn) | 4 |  | 1.2 (≈ 1.96 µM)
39 | CC(CCc1ccc(O)cc1)NCCc1ccc(O)c(O)c1 (stereo not drawn) [DOBUTAMINE] |  |  | 0.3 (≈ 0.995 µM)
40 | C=C[C@@]1(C)CC(=O)[C@]2(O)C3(C)C(C(OC(=O)CNCc4ccccc4)C(O)[C@@]2(C)O1)C(C)(C)CC[C@@H]3O.Cl (stereo partly drawn) | 3.5 |  | 10
41 | C=C[C@@]1(C)CC(=O)[C@]2(O)C3(C)C(C(O)C(OC(=O)CN4CCN(C)CC4)[C@@]2(C)O1)C(C)(C)CC[C@@H]3O.Cl (stereo partly drawn) | 0.9 |  | > 30
42 | C=C[C@@]1(C)CC(=O)[C@]2(O)C3(C)C(C(O)C(OC(=O)Cn4cc(C(=O)OCC)c(=O)c5ccc(C(F)(F)F)cc54)[C@@]2(C)O1)C(C)(C)CC[C@@H]3O (stereo partly drawn) |  | Not Active | 
43 | C=C[C@@]1(C)CC(=O)[C@]2(O)C3(C)C(C(O)C(OC(=O)CCCCN4CCCCC4)[C@@]2(C)O1)C(C)(C)CC[C@@H]3O.Cl (stereo partly drawn) | 1 |  | 30
44 | C=C[C@@]1(C)CC(=O)[C@]2(O)C3(C)C(C(O)C(OC(=O)CCN4C(=O)c5ccccc5C4=O)[C@@]2(C)O1)C(C)(C)CC[C@@H]3O (stereo partly drawn) | 10 |  | > 30
45 | C=C[C@@]1(C)CC(=O)[C@]2(O)C3(C)C(C(O)C(OC(=O)C(C)n4cnc5c4c(=O)n(C)c(=O)n5C)[C@@]2(C)O1)C(C)(C)CC[C@@H]3O (stereo partly drawn) | 5 |  | 0.9 (≈ 1.49 µM)
46 | C=C[C@@]1(C)CC(=O)[C@]2(O)C3(C)C(C(OC(=O)C(C)N4CCOCC4)C(O)[C@@]2(C)O1)C(C)(C)CC[C@@H]3O.Cl (stereo partly drawn) | 3 |  | > 30
47 | C=C[C@@]1(C)CC(=O)[C@]2(O)C3(C)C(C(O)C(OC(=O)CN4CCC(C)CC4)[C@@]2(C)O1)C(C)(C)CC[C@@H]3O.Cl (stereo partly drawn) | 10 |  | > 30
